In ChEMBL document CHEMBL1121524, “Studies of hypolipidemic agents. 1. Synthesis and hypolipidemic activities of alkoxycinnamic acid derivatives” (1980):

Legend:
Rattus norvegicus [1] = species: Rattus norvegicus; test: Tested for the hypolipidemic activity, expressed as percent decrease in Triglyceride in rat, at dosage of 100 mg for 6 days by Ryan and Rasho method; type: functional
Summary of the method: (§1)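 Male Sprague-Dawley rats, 4 weeks old, kept on CE-2 chow for at least 1 week, then grouped (generally five per group). Compound was mixed into CE-2 powder and fed ad libitum for the stated period; controls received plain CE-2 powder. Diet level is given as mg/100 g (mg%), about equal to mg/kg/day. Total serum triglyceride was measured by the Ryan and Rasho method and reported as percent depression versus control group mean. Significance was p < 0.05.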

Rattus norvegicus [2] = species: Rattus norvegicus; test: Tested for the hypolipidemic activity, expressed as percent decrease in serum cholesterol in rat, at dosage of 100 mg for 6 days by Zak et al method; type: functional
Summary of the method: as §1, with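 “cholesterol” for “triglyceride”, “Zak et al.” for “Ryan and Rasho”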

Rattus norvegicus [3] = species: Rattus norvegicus; test: Tested for the hypolipidemic activity, expressed as percent decrease in Triglyceride in rat, at dosage of 10 mg for 7 days by Ryan and Rasho method; type: functional; summary of the method: as §1
Rattus norvegicus [4] = test: In vivo hypolipidemic activity, expressed as percent decrease in serum cholesterol in rat, at dosage of 20 mg for 7 days.; type: functional
Summary of the method: as §1, with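 “cholesterol” for “triglyceride”, “Zak et al.” for “Ryan and Rasho”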

Rattus norvegicus [5] = species: Rattus norvegicus; test: Tested for the hypolipidemic activity, expressed as percent decrease in serum cholesterol in rat, at dosage of 10 mg for 7 days by Zak et al method; type: functional
Summary of the method: as §1, with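 “cholesterol” for “triglyceride”, “Zak et al.” for “Ryan and Rasho”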

Rattus norvegicus [6] = species: Rattus norvegicus; test: Tested for the hypolipidemic activity, expressed as percent decrease in serum cholesterol in rat, at dosage of 100 mg for 5 days by Zak et al method; type: functional
Summary of the method: as §1, with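 “cholesterol” for “triglyceride”, “Zak et al.” for “Ryan and Rasho”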

Rattus norvegicus [7] = species: Rattus norvegicus; test: Tested for the hypolipidemic activity, expressed as percent decrease in Triglyceride in rat, at dosage of 100 mg for 5 days by Ryan and Rasho method; type: functional; summary of the method: as §1
Rattus norvegicus [8] = species: Rattus norvegicus; test: tested for the hypolipidemic activity, expressed as percent decrease in serum cholesterol in rat, at dosage of 50 mg for 3 days by Zak et al method; type: functional
Summary of the method: as §1, with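 “cholesterol” for “triglyceride”, “Zak et al.” for “Ryan and Rasho”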

Rattus norvegicus [9] = species: Rattus norvegicus; test: tested for the hypolipidemic activity, expressed as percent decrease in Triglyceride in rat, at dosage of 10 mg for 7 days by Ryan and Rasho method; type: functional; summary of the method: as §1
Rattus norvegicus [10] = species: Rattus norvegicus; test: tested for the hypolipidemic activity, expressed as percent decrease in Triglyceride in rat, at dosage of 50 mg for 3 days by Ryan and Rasho method; type: functional; summary of the method: as §1
Rattus norvegicus [11] = species: Rattus norvegicus; test: Hypolipidemic activity, expressed as percent decrease in serum cholesterol in rat, at dosage of 100 mg for 7 days by Zak et al method; type: functional
Summary of the method: as §1, with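 “cholesterol” for “triglyceride”, “Zak et al.” for “Ryan and Rasho”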

Rattus norvegicus [12] = species: Rattus norvegicus; test: tested for the hypolipidemic activity, expressed as percent decrease in serum cholesterol in rat, at dosage of 10 mg for 7 days by Zak et al method; type: functional
Summary of the method: as §1, with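 “cholesterol” for “triglyceride”, “Zak et al.” for “Ryan and Rasho”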

Rattus norvegicus [13] = test: In vivo hypolipidemic activity, expressed as percent decrease in serum triglyceride in rat, at dosage of 20 mg for 7 days.
Rattus norvegicus [14] = test: In vivo hypolipidemic activity, expressed as percent decrease in Triglyceride in rat, at dosage of 100 mg for 7 days.; type: functional; summary of the method: as §1
Rattus norvegicus [15] = species: Rattus norvegicus; test: Tested for the hypolipidemic activity, expressed as percent decrease in Triglyceride in rat, at dosage of 30 mg for 7 days by Ryan and Rasho method; type: functional; summary of the method: as §1
Rattus norvegicus [16] = species: Rattus norvegicus; test: Tested for the hypolipidemic activity, expressed as percent decrease in serum cholesterol in rat, at dosage of 30 mg for 7 days by Zak et al method; type: functional
Summary of the method: as §1, with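 “cholesterol” for “triglyceride”, “Zak et al.” for “Ryan and Rasho”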

Rattus norvegicus [17] = species: Rattus norvegicus; test: Hypolipidemic activity expressed as percentage decrease in triglyceride in rat, at dosage of 50 mg for 7 days; type: functional; summary of the method: as §1
Rattus norvegicus [18] = species: Rattus norvegicus; test: Tested for the hypolipidemic activity, expressed as percent decrease in serum cholesterol in rat, at dosage of 50 mg for 7 days; type: functional
Summary of the method: as §1, with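 “cholesterol” for “triglyceride”, “Zak et al.” for “Ryan and Rasho”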

Rattus norvegicus [19] = species: Rattus norvegicus; test: tested for the hypolipidemic activity, expressed as percent decrease in Triglyceride in rat, at dosage of 75.8 mg for 7 days by Ryan and Rasho method; type: functional; summary of the method: as §1
Rattus norvegicus [20] = species: Rattus norvegicus; test: Tested for the hypolipidemic activity, expressed as percent decrease in serum cholesterol in rat, at dosage of 75.8 mg for 7 days by Zak et al method; type: functional
Summary of the method: as §1, with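 “cholesterol” for “triglyceride”, “Zak et al.” for “Ryan and Rasho”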

Rattus norvegicus [21] = species: Rattus norvegicus; test: Tested for the hypolipidemic activity, expressed as percent decrease in serum cholesterol in rat, at dosage of 100 mg for 3 days by Zak et al method; type: functional
Summary of the method: as §1, with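 “cholesterol” for “triglyceride”, “Zak et al.” for “Ryan and Rasho”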

Rattus norvegicus [22] = species: Rattus norvegicus; test: Tested for the hypolipidemic activity, expressed as percent decrease in Triglyceride in rat, at dosage of 100 mg for 3 days by Ryan and Rasho method; type: functional; summary of the method: as §1
Rattus norvegicus [23] = test: tested for the hypolipidemic activity, expressed as percent decrease in Triglyceride in rat, at dosage of 20 mg/kg 0 mg for 7 days by Ryan and Rasho method
Rattus norvegicus [24] = species: Rattus norvegicus; test: Tested for the hypolipidemic activity, expressed as percent decrease in Triglyceride in rat, at dosage of mg for 7 days by Ryan and Rasho method; type: functional; summary of the method: as §1
Rattus norvegicus [25] = species: Rattus norvegicus; test: Tested for the hypolipidemic activity, expressed as percent decrease in serum cholesterol in rat, at dosage of 20 mg for 7 days by Zak et al method; type: functional
Summary of the method: as §1, with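 “cholesterol” for “triglyceride”, “Zak et al.” for “Ryan and Rasho”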

Rattus norvegicus [26] = species: Rattus norvegicus; test: tested for the hypolipidemic activity, expressed as percent decrease in Triglyceride in rat, at dosage of 20 mg for 7 days by Ryan and Rasho method; type: functional; summary of the method: as §1
Rattus norvegicus [27] = species: Rattus norvegicus; test: Tested for the hypolipidemic activity, expressed as percent decrease in Triglyceride in rat, at dosage of 102 mg for 7 days by Ryan and Rasho method; type: functional; summary of the method: as §1
Rattus norvegicus [28] = species: Rattus norvegicus; test: Tested for the hypolipidemic activity, expressed as percent decrease in serum cholesterol in rat, at dosage of 102 mg for 7 days by Zak et al method; type: functional
Summary of the method: as §1, with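 “cholesterol” for “triglyceride”, “Zak et al.” for “Ryan and Rasho”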

Compound: CCCCCCCCOc1ccc(/C=C/C(=O)OCC(O)CO)cc1 (configuration not stated)
- Decrease (Rattus norvegicus [1]): 15%
- Decrease (Rattus norvegicus [2]): 7%

Compound: CCCCOc1ccc(/C=C/C(=O)OCC(O)CO)cc1 (configuration not stated)
- Decrease (Rattus norvegicus [1]): 15%
- Decrease (Rattus norvegicus [2]): 7%

Compound: CCCCCCCCCCCCCCCCOc1ccc(/C=C/C(=O)O)cc1
- Decrease (Rattus norvegicus [3]): 2%
- Decrease (Rattus norvegicus [4]): 2%
- Decrease (Rattus norvegicus [5]): 7%

Compound: C=C(C)C(=O)OCCOC(=O)/C=C/c1ccc(OCCCCCCC/C=C/CCCCCCCCC)cc1
- Decrease (Rattus norvegicus [6]): -13%
- Decrease (Rattus norvegicus [7]): 21%

Compound: C=C(C)C(=O)OCCOC(=O)/C(C)=C/c1ccc(OCCCCCCCCCCCCCCCC)cc1
- Decrease (Rattus norvegicus [8]): 25%
- Decrease (Rattus norvegicus [9]): 10%
- Decrease (Rattus norvegicus [10]): 27%
- Decrease (Rattus norvegicus [11]): 35%
- Decrease (Rattus norvegicus [12]): 3%
- Decrease (Rattus norvegicus [4]): 13%
- Decrease (Rattus norvegicus [13]): 12%
- Decrease (Rattus norvegicus [14]): 62%

Compound: COc1ccc(/C=C/C(=O)OCC(O)CO)cc1 (configuration not stated)
- Decrease (Rattus norvegicus [1]): 31%
- Decrease (Rattus norvegicus [2]): 4%

Compound: C=CCOc1ccc(/C=C/C(=O)O)cc1
- Decrease (Rattus norvegicus [15]): -16%
- Decrease (Rattus norvegicus [16]): 0%

Compound: C=C(C)C(=O)OCCOC(=O)/C=C/c1ccc(OCCCCCCCCCCCCCCCC)cc1
- Decrease (Rattus norvegicus [9]): 15%
- Decrease (Rattus norvegicus [17]): 42%
- Decrease (Rattus norvegicus [11]): 27%
- Decrease (Rattus norvegicus [18]): 13%
- Decrease (Rattus norvegicus [12]): 5%
- Decrease (Rattus norvegicus [4]): 16%
- Decrease (Rattus norvegicus [13]): 38%
- Decrease (Rattus norvegicus [14]): 65%

Compound: O=C(/C=C/c1ccccc1)OCC(O)CO (configuration not stated)
- Decrease (Rattus norvegicus [1]): 16%
- Decrease (Rattus norvegicus [2]): 6%

Compound: CCCCCCCCCCCCCCCCOc1ccc(/C=C/C(=O)OCC(O)CO)cc1 (configuration not stated)
- Decrease (Rattus norvegicus [9]): 11%
- Decrease (Rattus norvegicus [17]): 17%
- Decrease (Rattus norvegicus [11]): 26%
- Decrease (Rattus norvegicus [18]): 19%
- Decrease (Rattus norvegicus [12]): -4%
- Decrease (Rattus norvegicus [4]): 9%
- Decrease (Rattus norvegicus [13]): 8%
- Decrease (Rattus norvegicus [14]): 62%

Compound: O=C(/C=C/c1ccc(Oc2ccccc2)cc1)OCCCCl
- Decrease (Rattus norvegicus [3]): 13%
- Decrease (Rattus norvegicus [1]): 54%
- Decrease (Rattus norvegicus [4]): 17%
- Decrease (Rattus norvegicus [2]): 32%
- Decrease (Rattus norvegicus [5]): 4%
- Decrease (Rattus norvegicus [13]): -2%

Compound: CCCCCCCCCCCCCCCC(=O)OCC(O)COC(=O)/C(C)=C/c1ccc(OCCCCCCCCCCCCCC)cc1 (configuration not stated)
- Decrease (Rattus norvegicus [19]): -19%
- Decrease (Rattus norvegicus [20]): 3%

Compound: CCCCCCCCCCCCCCCCOc1ccc(/C=C(\C)C(=O)OCCCl)cc1
- Decrease (Rattus norvegicus [8]): 20%
- Decrease (Rattus norvegicus [21]): 24%
- Decrease (Rattus norvegicus [10]): 26%
- Decrease (Rattus norvegicus [22]): 48%
- Decrease (Rattus norvegicus [4]): 20%
- Decrease (Rattus norvegicus [13]): 5%

Compound: CCCCCCCCCCCCCCCCOc1ccc(/C=C/C(=O)OCCCl)cc1
- Decrease (Rattus norvegicus [17]): 43%
- Decrease (Rattus norvegicus [18]): -4%
- Decrease (Rattus norvegicus [23]): 17%
- Decrease (Rattus norvegicus [4]): 17%

Compound: CCCCCCCCCCCCOc1ccc(/C=C(\C)C(=O)OCC(COC(=O)/C(C)=C/c2ccc(OCCCCCCCCCCCC)cc2)OC(=O)/C(C)=C/c2ccc(OCCCCCCCCCCCC)cc2)cc1 (configuration not stated)
- Decrease (Rattus norvegicus [24]): 28%
- Decrease (Rattus norvegicus [18]): 2%

Compound: CCCCCCCCCCCCOc1ccc(/C=C(\C)C(=O)O)cc1
- Decrease (Rattus norvegicus [25]): 7%
- Decrease (Rattus norvegicus [9]): 13%
- Decrease (Rattus norvegicus [17]): 31%
- Decrease (Rattus norvegicus [26]): 32%
- Decrease (Rattus norvegicus [18]): 17%
- Decrease (Rattus norvegicus [12]): 14%

Compound: CCCCCCCCCCCCCCCC(=O)OCC(COC(=O)/C(C)=C/c1ccc(OCCCCCCCCCCCCCC)cc1)OC(=O)CCCCCCCCCCCCCCC (configuration not stated)
- Decrease (Rattus norvegicus [27]): 5%
- Decrease (Rattus norvegicus [28]): 18%
